Measurements from ChEMBL document CHEMBL1124702, “Synthesis and pharmacological evaluation of a series of dibenzo[a,d]cycloalkenimines as N-methyl-D-aspartate antagonists” (J Med Chem, 1990).
pKi: −log10 of the molar value.

Legend:
Glutamate NMDA receptor = experiment: Inhibition of N-methyl-D-aspartate glutamate receptor (NMDA receptor) from homogenized rat brain membrane, using [3H]-MK-801 as a radioligand
Method in brief: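 Male Sprague-Dawley rat (200-300 g) cortical membranes, washed and preincubated 20 min at 23 °C in 5 mM Tris-HCl pH 7.4. Duplicate aliquots (ca. 0.75 mg protein) incubated 60 min at 23 °C with displacer plus [3H]-(+)-10 added as 100 µL of 50 nM stock. Filter-bound radioactivity counted by liquid scintillation; Ki reported.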

[1] = target: Glutamate NMDA receptor (Rattus norvegicus) (UniProt P35439+Q00959+Q00960+Q00961+Q62645+Q8VHN2+Q9R1M7); experiment: Antagonistic activity against N-methyl-D-aspartate glutamate receptor from rat cortical slice; assay type: functional
Method in brief: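 Greased-gap recording of NMDA-induced population depolarizations in rat cortical slices. An NMDA concentration-response curve was run, then repeated with antagonist present. Apparent Kb = antagonist concentration/(CR-1), with CR taken at the midpoint of the control curve. If the curve flattened, a lower antagonist concentration was tried. Failing that, the threshold concentration giving significant antagonism was used.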

Mus musculus = experiment: Inhibition of N-Methyl-D,L-aspartate induced convulsions in mice following 500 mg/kg i.p.; assay type: functional; conditions: ip, route intraperitoneal

Row | SMILES | pKi (Glutamate NMDA receptor) | Kb [1] [µM] | ED50 (Mus musculus) [mg/kg]
1 | c1ccc(SCC23NC(Cc4ccccc42)c2ccccc23)cc1 (configuration not stated) | 4.14 |  | 
2 | CC12NC(O)(Cc3ccccc31)c1ccccc12 (configuration not stated) | 7.11 | 0.66 | 
3 | OCC12NC(Cc3ccccc31)c1ccccc12 (configuration not stated) | 6.46 |  | 
4 | O=C(O)CC12NC(Cl)(Cc3ccccc31)c1ccccc12 (configuration not stated) | < 2.35 |  | 
5 | CC12NC(Cc3ccccc31)c1cc(O)ccc12 (stereo in doubt; 106) [listing 1 of 2 here] | 7.31 |  | 
6 | NC(=O)CC12NC(O)(Cc3ccccc31)c1ccccc12 (configuration not stated) | 5.19 |  | 
7 | CC12NC(Cc3ccc(Cl)cc31)c1ccccc12 (stereo in doubt; 64) [listing 1 of 2 here] | 7.96 |  | 
8 | OCCN1C2Cc3ccccc3C1c1ccccc12 (configuration not stated) | 4.15 |  | 
9 | CC12NC(Cc3ccccc31)c1ccc(Cl)cc12 (single isomer, unassigned; (+)) [listing 1 of 2 here] |  | 0.08 | 
10 | COc1ccc2c(c1)C1(C)NC2Cc2ccccc21 (stereo in doubt; 83) [listing 1 of 2 here] |  | 0.23 | 
11 | O=C(O)C(O)[C@]12NC(Cc3ccccc31)c1ccccc12 (some centres not stated) | < 3.00 |  | 
12 | CCCC12NC(Cc3ccccc31)c1ccccc12 (configuration not stated) | 5.07 |  | 
13 | CC12NC(c3ccccc31)[C@@H](O)c1ccccc12 (stereo in doubt; (+)120) [listing 1 of 2 here] |  | 0.25 | 
14 | CC12NC(Cc3ccccc31)c1ccc(Cl)cc12 (stereo in doubt; 63) [listing 1 of 2 here] |  | 1.66 | 
15 | CC12NC(Cc3ccccc31)c1ccc(Br)cc12 (configuration not stated) | 6.74 | 0.46 | 
16 | CC12NC(c3ccccc31)[C@@H](O)c1ccccc12 (stereo in doubt; (+)120) [listing 2 of 2 here] | 7.04 |  | 0.35
17 | CCC12NC(Cc3ccccc31)c1ccccc12 (configuration not stated) | 7.35 | 0.59 | 
18 | NC(=O)CC12NC(Cl)(Cc3ccccc31)c1ccccc12 (configuration not stated) | < 4.05 |  | 
19 | Cc1ccc2c(c1)C1(C)NC(C2)c2ccccc21 (configuration not stated) | 7.47 | 0.38 | 0.53
20 | O[C@@H]1c2ccccc2C2NC1c1ccccc12 (some centres not stated) | 3.96 | 9.6 | 
21 | COc1ccc2c(c1)C1(C)NC(C2)c2ccccc21 (configuration not stated) | 7.34 |  | 
22 | OCCC12NC(Cl)(Cc3ccccc31)c1ccccc12 (configuration not stated) | 6.55 |  | 

Row | SMILES | pKi (Glutamate NMDA receptor) | Kb [1] [µM] | ED50 (Mus musculus) [mg/kg]
23 | C[C@]12N[C@H](Cc3ccccc31)Cc1ccccc12 | 6.86 | 0.31 | 
24 | ClCCC12NC(Cl)(Cc3ccccc31)c1ccccc12 (configuration not stated) | 4.28 |  | 
25 | CC12NC(Cc3ccc(-c4ccccc4)cc31)c1ccccc12 (configuration not stated) | 7.49 | 0.26 | 7.76
26 | CCOC(=O)C(O)[C@]12NC(Cc3ccccc31)c1ccccc12 (some centres not stated) | 6.41 |  | 
27 | CN1C2Cc3ccccc3C1(O)c1ccccc1C2 | 3.54 |  | 
28 | CC12NC(Cc3ccc(F)cc31)c1ccccc12 (configuration not stated) | 7.52 | 0.38 | 
29 | CN1C2Cc3ccccc3C1c1ccccc12 (configuration not stated) | 4.92 |  | 
30 | CC12NC(c3ccccc31)[C@@H](O)c1ccccc12 (stereo in doubt; 120) [listing 1 of 2 here] | 6.68 |  | 
31 | CC12NC(F)(Cc3ccccc31)c1ccccc12 (configuration not stated) | 6.03 |  | 
32 | CN1C2Cc3ccccc3C1(C)c1ccccc1C2 | 5.92 |  | 
33 | COc1ccc2c(c1)CC1NC2(C)c2ccccc21 (configuration not stated) | 6.21 |  | 
34 | FCCC12NC(Cc3ccccc31)c1ccccc12 (configuration not stated) | 6.76 | 0.23 | 
35 | CC12NC(Cc3ccc(F)cc31)c1ccc(F)cc12 (configuration not stated) | 7.51 | 0.32 | 
36 | CC12NC(Cc3ccccc31)c1cc(O)ccc12 (stereo in doubt; 106) [listing 2 of 2 here] |  | 0.24 | 
37 | CC12NC(Cc3ccc(Br)cc31)c1ccccc12 (single isomer, unassigned; (+)) [listing 1 of 2 here] |  | 0.5 | 
38 | CC12NC(Cc3ccc(Cl)cc31)c1ccccc12 (single isomer, unassigned; (-)) |  | 0.56 | 
39 | O[C@H]1c2ccccc2C2NC1c1ccccc12 (some centres not stated) | 5.11 | 2.79 | 
40 | COc1ccc2c(c1)C1(C)NC2Cc2ccccc21 (stereo in doubt; (-)-83) | 6.99 |  | 
41 | CC12NC(Cc3ccc(Br)cc31)c1ccccc12 (single isomer, unassigned; (-)) | 6.95 |  | 
42 | CC12NC(c3ccccc31)[C@H](O)c1ccccc12 (some centres not stated) | 5.57 |  | 
43 | CN1C2Cc3ccccc3C1(C)c1ccccc12 (configuration not stated) | 6.21 |  | 
44 | c1ccc2c(c1)CC1NC2c2ccccc21 (configuration not stated) | 4.65 |  | 

Row | SMILES | pKi (Glutamate NMDA receptor) | Kb [1] [µM] | ED50 (Mus musculus) [mg/kg]
45 | CCOC(=O)CC12NC(O)(Cc3ccccc31)c1ccccc12 (configuration not stated) | 5.44 |  | 
46 | OCCC12NC(Cc3ccccc31)c1ccccc12 (configuration not stated) | 6.59 |  | 
47 | O=C(O)CC12NC(O)(Cc3ccccc31)c1ccccc12 (configuration not stated) | 3.55 |  | 
48 | CC12NC(Cc3ccc(Br)cc31)c1ccccc12 (single isomer, unassigned; (+)) [listing 2 of 2 here] | 8.22 |  | 
49 | CC12NC(Cc3ccccc31)c1ccc(Cl)cc12 (stereo in doubt; 63) [listing 2 of 2 here] | 7.08 |  | 
50 | CC12NC(Cc3ccc(Cl)cc31)c1ccccc12 (stereo in doubt; 64) [listing 2 of 2 here] |  | 0.067 | 
51 | CC12NC(Cc3ccccc31)c1cc(O)ccc12 (single isomer, unassigned; (-)) | 6.12 |  | 
52 | CC12NC(Cc3ccccc31)c1ccc(Cl)cc12 (stereo in doubt; (-)-63) [listing 1 of 2 here] |  | 0.56 | 
53 | COc1ccc2c(c1)C1(C)NC2Cc2ccccc21 (stereo in doubt; 83) [listing 2 of 2 here] | 7.44 |  | 0.77
54 | CCCCc1ccc2c(c1)C1(C)NC(C2)c2ccccc21 (configuration not stated) | 5.90 |  | 
55 | CCOC(=O)CC12c3ccccc3CC(O)(c3ccccc31)N2O (configuration not stated) | < 2.35 |  | 
56 | CN1C2CCc3ccccc3C1(C)c1ccccc12 (configuration not stated) | 5.06 |  | 
57 | CC12NC(Cc3ccc(N)cc31)c1ccccc12 (configuration not stated) | 7.57 |  | 
58 | CC12NC(Cc3ccccc31)c1cc(O)ccc12 (stereo in doubt; (+)-106) [listing 1 of 2 here] | 7.64 |  | 0.97
59 | COc1ccc2c(c1)C1Cc3ccccc3C2(C)N1 (configuration not stated) | 7.48 | 0.13 | 
60 | c1ccc2c(c1)CC1NC2(C2SCCCS2)c2ccccc21 (configuration not stated) | < 5.00 |  | 
61 | CCC12c3ccccc3CC(Cc3ccccc31)N2C | 5.69 |  | 
62 | CC12c3ccccc3CC(c3ccccc31)N2O (configuration not stated) | 4.72 | 45.6 | 
63 | CCOC(=O)CC12NC(Cc3ccccc31)c1ccccc12 (configuration not stated) | 6.26 |  | 
64 | CC12NC(Cc3ccccc31)c1ccc(Cl)cc12 (stereo in doubt; (-)-63) [listing 2 of 2 here] | 6.52 |  | 
65 | OC12NC(Cc3ccccc31)Cc1ccccc12 | 4.24 |  | 
66 | CC12NC(Cc3ccc(I)cc31)c1ccccc12 (configuration not stated) | 7.96 | 0.51 | 

Row | SMILES | pKi (Glutamate NMDA receptor) | Kb [1] [µM] | ED50 (Mus musculus) [mg/kg]
67 | CC12NC(c3ccccc31)[C@@H](O)c1ccccc12 (stereo in doubt; 120) [listing 2 of 2 here] |  | 0.28 | 
68 | CC12NC(Cc3ccccc31)c1ccc(Cl)cc12 (single isomer, unassigned; (+)) [listing 2 of 2 here] | 8.22 |  | 
69 | C=CC12NC(Cc3ccccc31)c1ccccc12 (configuration not stated) | 7.06 | 0.32 | 
70 | [O-][S+](CC12NC(Cc3ccccc31)c1ccccc12)c1ccccc1 (configuration not stated) | < 3.80 |  | 
71 | CN1C2Cc3ccccc3C1c1ccccc1C2 | 4.24 |  | 
72 | CCN1C2Cc3ccccc3C1c1ccccc12 (configuration not stated) | 4.62 |  | 
73 | CC12NC(Cc3ccc(SC(F)(F)F)cc31)c1ccccc12 (configuration not stated) | 4.77 |  | 
74 | CN1C2CCc3ccccc3C1c1ccccc12 (configuration not stated) | 5.59 |  | 
75 | CC12NC(Cc3ccc(Br)cc31)c1ccccc12 (stereo in doubt; 88) |  | 0.9 | 
76 | CC12NC(Cc3ccccc31)Cc1ccc(Cl)cc12 (configuration not stated) | 6.96 | 0.68 | 
77 | COc1ccc2c(c1)C1(C)NC2Cc2ccccc21 (single isomer, unassigned; (+)) | 7.60 |  | 
78 | CC12NC(c3ccccc31)[C@@H](O)c1ccccc12 (single isomer, unassigned; (-)) | 6.52 |  | 
79 | OCC(O)[C@]12NC(Cc3ccccc31)c1ccccc12 (some centres not stated) | 6.49 |  | 
80 | CC12NC(Cc3cc(O)ccc31)c1ccccc12 (configuration not stated) | 6.56 | 0.51 | 
81 | CCC12NC(Cc3ccccc31)Cc1ccccc12 | 6.92 | 0.29 | 
82 | c1ccc2c(c1)CC1Cc3ccccc3C2N1 | 5.29 |  | 
83 | CN1C2(C)Cc3ccccc3C1(C)c1ccccc12 (configuration not stated) | 6.15 |  | 
84 | CC12NC(Cc3ccc(N=[N+]=[N-])cc31)c1ccccc12 (configuration not stated) | 6.85 |  | 
85 | CC12NC(Cc3ccccc31)c1cc(O)ccc12 (stereo in doubt; (+)-106) [listing 2 of 2 here] |  | 0.14 | 
86 | CN1C2(C)Cc3ccccc3C1(C)c1ccccc1C2 | 5.06 |  | 
87 | CN1C2CCc3ccccc3C1(O)c1ccccc12 (configuration not stated) | < 4.00 |  | 
88 | OCCC12NC(O)(Cc3ccccc31)c1ccccc12 (configuration not stated) | 7.13 | 2.1 | 
